The target of assay [1] is T1, GABA-A receptor; anion channel (Mus musculus) (UniProt Q8BHJ7+P26048+Q8QZW7+P50571+Q9R0Y8+P22723+A2AMW3+P62812+Q9JLF1+P26049+P22933+Q9D6F4+P63080+P27681+P16305). Nature of the assay: Effect on GABA-A-induced 36chloride ion influx in mouse embryo cortical neurons at 10 uM relative to basal value. The format is functional. In short, it runs like this: (§1)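 Primary cortical neurons from 16-day mouse embryos, cultured 7-9 days with 5 µM fluorodeoxyuridine/20 µM uridine to block glia. 45 min preincubation in Earle's salt solution pH 7.4 at 36.8 °C, then 10 min at room temperature. 7 s uptake of 36Cl (0.2-0.7 µCi/mL) with or without 5 µM GABA plus steroid. Basal uptake measured without GABA or steroid. Lysate counted by scintillation.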

For assay [2], the target named is T1, GABA-A receptor; anion channel (Mus musculus). The assay can be described thus: (§2) Increase in [3H]flunitrazepam binding to GABA-A receptor in mouse embryo cortical neurons. The format is protein-complex assay. The procedure, abridged: (§3)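 Intact mouse embryonic cortical neurons at 7-9 days in vitro, washed into HEPES buffer pH 7.3. Incubated 30 min at 25 °C with 1.3-2.0 nM [3H]flunitrazepam and steroid (1 nM-30 µM, DMSO <0.5% final). Nonspecific binding taken with 20 µM diazepam; 100 µM GABA as positive control. Data as % of control binding. EC50 from sigmoid fits of at least six concentrations in triplicate, 3-5 independent curves.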

In assay [3] the test system is Cortical neurone. The assay can be described thus: Loss of viability of cortical neuron at 10 uM after 72 hrs. Particulars: Mus musculus. In kind it is functional, cell-based. The procedure, abridged:
(§4)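 Mouse embryonic cortical neuron cultures exposed to steroid at 10 µM for 72 h, or 100 µM for 24 or 72 h. MTT (250 µg/mL in HEPES buffer) for 15 min at 37 °C, formazan dissolved in 5% SDS and read at 560 nm. Expressed as % of untreated controls. Two independent experiments in triplicate.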

Assay [4] has as its target GABA-A receptor; anion channel. The assay is described as §2. In kind it is protein-complex assay. The procedure, abridged: as §3
Assay [5] concerns Cortical neurone. The assay can be described thus: Loss of viability of cortical neuron at 100 uM after 72 hrs. In kind it is functional, cell-based. Particulars: Mus musculus. In short, it runs like this: as §4
Assay [6] relates to Cortical neurone. The assay can be described thus: Loss of viability of cortical neuron at 100 uM after 24 hrs. In kind it is functional, cell-based. Particulars: Mus musculus. The procedure, abridged: as §4
Assay [7] concerns the target T1, GABA-A receptor; anion channel (Mus musculus). Nature of the assay: Effect on 36chloride ion influx in mouse embryo cortical neurons in absence of GABA-A at 10 uM relative to basal value. The format is functional. In short, it runs like this: as §1
Assay [8] deals with GABA-A receptor; anion channel (Rattus norvegicus) (UniProt O09028+P15431+P18506+P18508+P19969+P20236+P23574+P23576+P28471+P28473+P30191+P62813+P63079+P63138+Q91ZM7+Q9ES14). Nature of the assay: Inhibition of [35S]TBPS binding to GABA-A receptor in Wistar rat brain membrane at 10 uM. In kind it is cell membranes. The procedure, abridged: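 Whole-brain membranes from adult male Wistar rats in 20 mM KH2PO4/200 mM KCl, pH 7.4. Incubated 60 min at 37 °C with 2 nM [35S]TBPS, 1 µM GABA and steroid. Nonspecific binding defined with 200 µM picrotoxinin. Results expressed as % of DMSO controls.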

The structures appear in SMILES notation. Active and inactive are the calls of the source. The calls are words filed in the database; no cut-off is given here.

On to `CC(=O)[C@H]1CC[C@H]2[C@@H]3C(=O)C[C@H]4C[C@H](O)CC[C@]4(C)[C@H]3CC[C@]12C`, for which the Activity in assay [1] was 90%. The result in assay [2] was inactive.
`CC(=O)[C@H]1CC[C@H]2[C@@H]3CC[C@H]4C[C@H](O)CC[C@]4(C)[C@H]3CC[C@]12C` [BREXANOLONE]: the result in the assay on Cortical neurone [3] and in the assay on Cortical neurone [6] was inactive. The compound also yielded an Activity in assay [1] of 164%. The “Log EC50” value in assay [4] is reported as -6.06. The outcome with Cortical neurone [5] was Active.
In the case of `CC(=O)[C@H]1CC[C@H]2[C@@H]3C[C@@H]4C[C@H](O)CC[C@]4(C)[C@H]3CC[C@]12C`, the result with Cortical neurone [3] and in the assay on Cortical neurone [6] was inactive. The values for the Activity in assay [1] and in assay [7] were 172% and 1.7%, respectively. For the same compound, in assay [4], the “Log EC50” value is recorded as -6.03.
With `CC(=O)[C@H]1CC[C@H]2[C@@H]3CC(=O)[C@H]4C[C@H](O)CC[C@]4(C)[C@H]3CC[C@]12C`, the Activity in assay [1] stood at 100%. Moreover, the result in assay [2] was inactive.
`CC(=O)[C@H]1CC[C@H]2[C@@H]3C(=O)N[C@H]4C[C@H](O)CC[C@]4(C)[C@H]3CC[C@]12C` showed an Activity in assay [1] of 81%. Besides, in assay [2], the result was inactive.
The matching figures for `CC(=O)[C@H]1CC[C@H]2[C@@H]3[C@@H]4O[C@@]45C[C@H](O)CC[C@]5(C)[C@H]3CC[C@]12C`: 103% and “inactive”.
As to `CC(=O)[C@H]1CC[C@H]2[C@@H]3CC=C4C[C@H](O)CC[C@]4(C)[C@H]3CC[C@]12C`, the Activity in assay [1] stood at 131%.
`CC(=O)[C@H]1CC[C@H]2[C@@H]3CN[C@H]4C[C@H](O)CC[C@]4(C)[C@H]3CC[C@]12C` returned an Activity in assay [1] of 86%. In assay [2], the outcome was inactive.
In assay [1], `CC(=O)[C@H]1CC[C@H]2[C@@H]3CC[C@@H]4C[C@H](O)CC[C@]4(C)[C@H]3CC[C@]12C` [ELTANOLONE] showed an Activity of 162%. For the same compound, the “Log EC50” value in assay [4] is recorded as -5.93.
Consider `CC(=O)[C@H]1CC[C@H]2[C@@H]3[C@H]4O[C@]45C[C@H](O)CC[C@]5(C)[C@H]3CC[C@]12C`, for which, in assay [1], the Activity amounted to 104%. The outcome in assay [2] was inactive.
`CC(=O)[C@H]1CC[C@H]2[C@@H]3C[C@H]4C[C@H](O)CC[C@]4(C)[C@H]3CC[C@]12C`: the result with Cortical neurone [3] and with Cortical neurone [6] was inactive. The Activity worked out at 199% in assay [1] and 1.7% in assay [7]. Moreover, the “Log EC50” value in assay [4] is given as -6.61. The compound further returned an inhibition in assay [8] of 33%.
Consider `CC(=O)[C@H]1CC[C@H]2[C@H]3C(=C4CC[C@@H](O)C[C@@]4(C)[C@H]3O)CC[C@]12C`, for which the Activity in assay [1] was determined as 76%. Besides, the outcome in assay [2] was inactive.
Take `CC(=O)[C@H]1CC[C@H]2[C@@H]3C(=O)[C@H]4C[C@H](O)CC[C@]4(C)[C@H]3CC[C@]12C`: in assay [1], the Activity stood at 82%. In addition, the result in assay [2] was inactive.
`CC(=O)[C@H]1CC[C@H]2[C@@H]3[C@H]4O[C@]45C[C@@H](O)CC[C@]5(C)[C@H]3CC[C@]12C` displayed an Activity in assay [1] of 99%. In addition, in assay [2], the outcome was inactive.

Broadly, the inhibition is the relative decrease from the control value, in per cent. Higher therefore signals strong suppression.
